PfG6PD inh – PfG6PD (Plasmodium falciparum) enzyme inhibition. inhibition, % at 20 µM. actives 0.78% (n = 350,000). PfGluPho enzyme, NADPH resazurin-diaphorase fluorescence;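 active = inhibition reaching at least a set limit at 20 µM in the primary screen, cut at about 59% in these data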;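 also: 0% = DMSO wells with substrate and 100% = DMSO wells lacking glucose-6-phosphate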
HKDC1 inh – HKDC1 (human) hexokinase inhibition; Q2TB90; recombinant HKDC1, G6PDH/diaphorase resazurin coupled fluorescence; AID 493160; inhibition, % at 20 µM; actives 0.16% (n = 340,000);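 active = inhibition above about 35% when tested at 20 µM, limit read from the data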;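 also: plate controls were DMSO wells with enzyme for no effect and DMSO wells lacking enzyme for full effect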
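Assay system: recombinant HKDC1 hexokinase; detection: coupled resazurin fluorescence, excitation 525 nm, emission 613 nm; benchmarks: DMSO-plus-enzyme-mix negative control, buffer-substituted positive control; compound dosing: single 20 µM dose; schedule: 90 min at room temperature in dark; also added: glucose plus 1 mM ATP as hexokinase substrates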
M18AAP inhibitor – blocks P. falciparum M18 aspartyl aminopeptidase. recombinant PfM18AAP, H-Glu-NHMec fluorogenic cleavage. inhibition, % at 7.35 µM. actives 1.2% (n = 290,000);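 active = inhibition above the campaign mean inhibition over all tested compounds plus 3 SD, cut at about 28% in these data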;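 also: 0% = plate median of test compound wells and 100% = 2 mM ZnCl2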
Neddylation inh – blocks human cullin neddylation; P61081+Q13564; TR-FRET cullin neddylation, biochemical; inhibition, % at 25 µM; actives 0.58% (n = 360,000); in the data active = inhibition above about 36%
Neddyl conf – confirmation of human cullin neddylation inhibitors | shares compounds with Neddylation inh | TR-FRET cullin neddylation biochemical assay | calls only at 25 µM | actives 13% (n = 1,800); in the data active = inhibition above about 40%;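 also: neddylation substrate is the cullin 1 ring ligase complex with SKP2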
* hit, by the source's call; i = inactive; · = no result given; + = active, no number. Only some compounds are listed: those with a hit (about 2.2% of all), similar ones and a draw of the others.

SMILES	PfG6PD inh	HKDC1 inh	M18AAP inhibitor	Neddylation inh	Neddyl conf
O=C(COC(=O)c1ccccc1)Nc1cccc(S(=O)(=O)N2CCCCC2)c1	5	-1	·	4	·
COC(=O)c1ccccc1-c1cn(C)c2ccccc2c1=O	-15	4	4	·	·
COCc1cc(C)nc2sc(C(=O)Nc3ccc(OC)cc3)c(N)c12	28	6	2	49*	+
N#Cc1c2c(c(NCCOCCO)n3c1nc1ccccc13)CCCC2	2	8	-2	49*	+
N#Cc1cccnc1N1CCN(C(=O)COCC(=O)O)CC1	-9	-4	4	42*	+
CCOc1ccccc1N(C(=O)c1snc(C(N)=O)c1N)C(C(=O)NCCC(C)C)c1ccco1 (stereo not given)	2	4	5	44*	i
COc1cccc(/C=C/C(=O)OCC(=O)Nc2ccccc2Sc2ccccc2)c1	20	-5	-8	44*	i
Cc1cc(C[n+]2ccccc2)c2nsnc2c1	-8	-14	-1	45*	·
COc1cc(/C=C/C(=O)/C=C(O)/C=C/c2ccc(O)c(OC)c2)ccc1O	12	-2	·	-14	·
CCCNC(=O)N1C[C@H](O)COC[C@@H]2O[C@@H](CC(=O)NCCCN3CCOCC3)CC[C@H]21	·	·	·	4	·
O=C1CCC[C@@H]2C=C[C@H](c3ccc(Br)cc3)[C@H]3CCN1[C@@H]32	·	·	·	-1	·
O=C(NCc1cccc(C(F)(F)F)c1)c1csc([C@@H]2C[C@H](O)[C@@H](CO)O2)n1	·	·	·	-8	·
CCOc1ccccc1C(=O)NCC(=O)N1CCC(C)CC1	-3	-3	·	3	·
COc1ccccc1/C=N/Nc1cc(C)nc2ccc(C)cc12	0	6	-3	40*	i
Cc1cccc(C)c1NC(=O)CNC(=O)CCCc1c[nH]c2ccccc12	1	-6	·	11	·
CCOc1ccc(C(=O)N/N=C/c2ccc(-c3ccc(S(=O)(=O)Nc4ncccn4)cc3)o2)cc1	-13	-4	3	57*	+
COc1cc2c(cc1NC(=O)/C=C/c1cc(OC)c(OC)c(OC)c1)oc1ccccc12	7	-3	-6	46*	i
CCCn1nc(C(=O)N2CCN(S(=O)(=O)c3ccc(C)c(C)c3)CC2)c2ccccc2c1=O	2	2	·	2	·
CCCOc1ccc(C(F)(F)F)cc1NC(=O)CCc1c(C)noc1C	6	-3	·	5	·
CC(=O)Nc1ccc(C(=O)COC(=O)CCN2C(=O)C3CC=CCC3C2=O)cc1 (stereo not given)	22	-7	-14	58*	i
O=C(COC(=O)CSc1ccc([N+](=O)[O-])cc1)NCCc1ccccc1	17	3	·	-29	·
O=C(Nc1ccc2c(c1)OCO2)Nc1ccccc1F	23	-5	1	5	·
CCN(CC(=O)NC(C)(C)C)C(=O)CN1c2cccc3cccc(c23)S1(=O)=O	-11	6	-9	51*	·
Cn1c2ccc(F)cc2c2ncn(CCCN(CCO)CCO)c(=O)c21	2	-9	2	38*	i
CC(=O)SC(C[N+](=O)[O-])c1cn(C(C)=O)c2ccccc12 (stereo not given)	63*	0	14	14	·
SMILES	PfG6PD inh	HKDC1 inh	M18AAP inhibitor	Neddylation inh	Neddyl conf
CCOC(=O)c1c(-c2ccc(OCC)cc2)csc1NC(=O)CCN1C(=O)c2ccccc2C1=O	·	·	6	·	·
O=C(N/N=C/c1cccc(F)c1)c1cc(-c2ccco2)nc2ccccc12	15	15	10	40*	·
Cc1ccc(C(=O)NC2CC2)cc1S(=O)(=O)N1CCOCC1	-8	-1	·	3	·
CC1=C(C)/C(=N\OS(=O)(=O)c2ccccc2)C=CC1=O	112*	19	-1	27	·
Cc1ccc(Nc2ccccc2)cc1	-3	-2	-9	3	·
CCOc1ccc(S(=O)(=O)/N=C(/Nc2ccc(C)c(S(=O)(=O)N3CCOCC3)c2)c2ccccc2)cc1	1	-3	·	2	·
COc1cccc(OC)c1C(=O)Nc1nc2cc3c(cc2s1)OCO3	-1	-1	9	30	·
O=C(c1cc2nc(-c3ccco3)cc(C(F)(F)F)n2n1)N1CCCCCC1	-2	-1	-6	56*	·
O=C(COC(=O)c1cc(-c2ccc(F)cc2)nc2ccccc12)NCC1CCCO1 (stereo not given)	-8	-2	0	49*	i
CCN(CC)C(=O)[C@H]1CC(CC(=O)NCc2ccco2)C(=O)N2CCc3c([nH]c4ccc(OC)cc34)[C@]12C (stereo not given in full)	-1	-6	·	0	·
COCCn1c(=O)[nH]c2cc(C(=O)OC)ccc2c1=O	7	-4	-2	42*	i
